From ChEMBL document CHEMBL1933002, “Development and characterization of improved β-lactone-based anti-virulence drugs targeting ClpP” (Bioorg Med Chem, 2012)
pEC50: −log10 of the molar value. The source made the active and inactive calls. The rule behind the calls is not given here.

Assays:
[1] = target: T1, ATP-dependent Clp protease proteolytic subunit (Staphylococcus aureus (strain NCTC 8325)) (UniProt Q2G036); assay: Inhibition of recombinant Staphylococcus aureus NCTC 8325 peptidase activity of clpP expressed in Escherichia coli BL21 at 10 to 40 uM after 10 mins using SLY-AMC as substrate by fluorescence assay
T1 sequence (whole entry): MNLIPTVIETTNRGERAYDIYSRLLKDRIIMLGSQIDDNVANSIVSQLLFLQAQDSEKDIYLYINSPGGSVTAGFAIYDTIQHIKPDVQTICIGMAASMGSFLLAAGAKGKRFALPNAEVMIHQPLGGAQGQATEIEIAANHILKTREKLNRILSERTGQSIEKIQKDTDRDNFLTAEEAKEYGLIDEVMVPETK
How it was run: (§1)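 Recombinant S. aureus ClpP (Strep-tag purified from E. coli BL21), 2 µg, preincubated 10 min at room temperature with lactone or DMSO in 50 mM MES, 100 mM KCl, pH 7.0. SLY-AMC added at 0.2 mM final, 2% DMSO final. Fluorescence read at ex 340/em 450 nm. At least triplicates; EC50 from curve fitting.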

[2] = target: T2, ATP-dependent Clp protease proteolytic subunit (Staphylococcus aureus (strain NCTC 8325), UniProt Q2G036); assay: Inhibition of recombinant Staphylococcus aureus NCTC 8325 peptidase activity of clpP expressed in Escherichia coli BL21 after 10 mins using SLY-AMC as substrate by fluorescence assay; how it was run: as §1
T2 sequence (Q2G036 whole entry): T1 sequence (whole entry)

[3] = tested on: Staphylococcus aureus; assay: Antivirulence activity against Staphylococcus aureus NCTC 8325-4 in sheep RBC assessed as inhibition of hemolysis in agar plate by measuring hemolysin level after overnight incubation by serial dilution agar plate assay; type: functional, organism-based
How it was run: (§2)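 S. aureus NCTC 8325 inoculated onto 5.5 mm card discs on 5% sheep blood agar plates, together with serial dilutions of β-lactone in DMSO, and incubated overnight at 37 °C. Hemolysis zones were measured and normalized to the DMSO control. Compound stocks were kept in DMSO at -20 °C.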

[4] = tested on: Staphylococcus aureus; assay: Growth inhibition of Staphylococcus aureus NCTC 8325 at 1 mM after 9 hrs; type: functional, organism-based
How it was run: (§3)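 Overnight cultures diluted 1:100 in LB (P. aeruginosa, E. coli) or BHB (S. aureus, S. epidermidis, E. faecalis). 100 µL treated with 1 µL of 100 mM lactone stock or DMSO control. Shaken in 96-well plates for 9 h at 37 °C, then OD600 read. Triplicates.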

[5] = tested on: Staphylococcus epidermidis; assay: Growth inhibition of Staphylococcus epidermidis RP62A at 1 mM after 9 hrs; type: functional; how it was run: as §3
[6] = tested on: Pseudomonas aeruginosa; assay: Growth inhibition of Pseudomonas aeruginosa PAO1 at 1 mM after 9 hrs; type: functional, organism-based; how it was run: as §3
[7] = tested on: Enterococcus faecalis; assay: Growth inhibition of Enterococcus faecalis OG1RF at 1 mM after 9 hrs; type: functional; how it was run: as §3
[8] = tested on: Escherichia coli; assay: Growth inhibition of Escherichia coli K-12 at 1 mM after 9 hrs; type: functional, organism-based; how it was run: as §3
[9] = Cytotoxicity against mouse NIH/3T3 cells assessed as cell viability at 200 to 1000 uM after 24 hrs by MTT assay; type: cell-based, NIH3T3; settings: read-out: Activity
How it was run: (§4)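 NIH3T3 cells in DMEM (4 mM glutamine) + 10% FCS, plated at 1.5×10^3/well and cultured 24 h to 30-40% confluence. Lactones diluted 1:100 from DMSO stocks into fresh medium; cells exposed 24 h. MTT (5 mg/ml stock) added for 2 h, cells lysed in DMSO, OD at 570 nm with 630 nm background subtraction.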

[10] = tested on: NIH3T3; assay: Cytotoxicity against mouse NIH/3T3 cells assessed as cell viability up to 1 mM after 24 hrs by MTT assay; type: cell-based; settings: nih3t3, 24 h; how it was run: as §4
[11] = tested on: HaCaT; assay: Cytotoxicity against human HaCaT cells assessed as cell viability after 24 hrs by MTT assay; type: cell-based
How it was run: (§5)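 MTT read-out after 24 h exposure. NIH3T3 grown in DMEM (4 mM glutamine) + 10% FCS and plated at 1.5×10^3/well; HaCat grown in calcium-free DMEM (2 mM glutamine) + 10% dialyzed FCS and plated at 4.5×10^3/well. Cells cultured 24 h to 30-40% confluence. Lactones diluted 1:100 from DMSO stocks into fresh medium. MTT added for 2 h, formazan dissolved in DMSO, OD 570 nm minus 630 nm.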

[12] = target: T1, ATP-dependent Clp protease proteolytic subunit (Staphylococcus aureus (strain NCTC 8325)); assay: Displacement of U1P from clpP in live Staphylococcus aureus NCTC 8325 cells after 1 hr using rhodamine-azide by SDS PAGE fluorescence analysis
[13] = tested on: Staphylococcus aureus; assay: Antivirulence activity against Staphylococcus aureus NCTC 8325-4 in sheep RBC assessed as inhibition of hemolysis in liquid medium by measuring hemolysin level after overnight incubation by spent culture supernatant assay
[14] = tested on: NIH3T3; assay: Cytotoxicity against mouse NIH/3T3 cells assessed as cell viability after 24 hrs by MTT assay; type: cell-based; settings: NIH3T3, 24 h; how it was run: as §5
[15] = tested on: Staphylococcus aureus; assay: Antivirulence activity against Staphylococcus aureus NCTC 8325-4 in sheep RBC assessed as inhibition of hemolysis in blood agar plate by measuring hemolysin level after overnight incubation by serial dilution agar plate assay; type: functional, organism-based; how it was run: as §2
[16] = tested on: Staphylococcus aureus; assay: Antivirulence activity against Staphylococcus aureus NCTC 8325-4 in sheep RBC assessed as inhibition of hemolysis in liquid medium by measuring hemolysin level at 100 uM after overnight incubation by spent culture supernatant assay relative to control
[17] = target: T1, ATP-dependent Clp protease proteolytic subunit (Staphylococcus aureus (strain NCTC 8325)); assay: Inhibition of recombinant Staphylococcus aureus NCTC 8325 peptidase activity of clpP expressed in Escherichia coli BL21 at 200 to 800 uM after 10 mins using SLY-AMC as substrate by fluorescence assay; how it was run: as §1
[18] = tested on: Staphylococcus aureus; assay: Antivirulence activity against Staphylococcus aureus NCTC 8325 in sheep RBC assessed as inhibition of hemolysis in blood agar plate at 100 uM by measuring hemolysin level after overnight incubation by serial dilution agar plate assay

| SMILES | inhibition [1] | pEC50 [2] | ED50 [3] | pEC50 [11] | Activity [12] | pEC50 [13] | Activity [15] | inhibition [17] | Activity [18] | further results |
| --- | --- | --- | --- | --- | --- | --- | --- | --- | --- | --- |
| C=CCCCCCCC[C@H]1C(=O)O[C@@H]1CCc1ccccc1 (racemic) | 30% | 5.47 | 7 nmol | 4.04 | Active | 4.96 | – | – | – | growth inhibition (GI) [4]: inactive; growth inhibition (GI) [5]: inactive; growth inhibition (GI) [6]: inactive; growth inhibition (GI) [7]: inactive; growth inhibition (GI) [8]: inactive; viability at 24 h, up to 1000 µM [9]: 80%; Activity [10]: Non-toxic |
| C=CCCCCCCC[C@H]1C(=O)O[C@@H]1CCc1cccnc1 (racemic) | – | 5.35 | 15 nmol | 4.12 | Active | 4.37 | – | – | – | pEC50 [14]: 4.30 |
| C=CCCCCCCC[C@H]1C(=O)O[C@@H]1CCCCCNC(=O)c1ccc(N(C)C)cc1 (racemic) | 70% | 5.27 | – | – | Active | – | inactive | – | – | inhibition at 100 µM [16]: 20% |
| C=CCCCCCCCC[C@H]1OC(=O)[C@@H]1CCCCCCCCCNC(=O)OC(C)(C)C (racemic) | – | – | – | – | – | – | inactive | inactive | inactive | – |
| C=CCCCCCCC[C@H]1C(=O)O[C@@H]1CCCCCCCCCCCNC(=O)OC(C)(C)C (racemic) | – | – | – | – | – | – | inactive | inactive | inactive | – |
| CCCCCCCCCCCC[C@H]1C(=O)O[C@@H]1CCc1ccccc1 (racemic) | – | – | – | – | – | – | inactive | inactive | inactive | – |
